Measurements collected from several papers.
Compare with care: the assays were run in different laboratories. pIC50: −log10 of the molar value.
Observed: cell growth or viability

| SMILES | cell line | test | conditions | pIC50 |
| --- | --- | --- | --- | --- |
| CNC(=O)c1ncn2c(NCc3c(F)ccc4c3CCO4)ncc(-c3ccccc3)c12 | KARPAS-422 | – | 7 days | 7.28 |
| COC(=O)c1cc2ccc(O)cc2oc1=O | HEK293 | MTT | 36 h | < 4.70 |
| COc1cc2c(Nc3ccc(Cl)c(Cl)c3F)ncnc2cc1OC[C@@H]1C[C@@H]2CN(C)C[C@@H]2C1 | GBM6 | ATP luminescence | 18 days, 3D culture | 6.99 |
| Cc1c(NC(=O)c2ccc(C(C)(C)C)cc2)cccc1-c1cn(C)c(=O)c(Nc2ccc(C(=O)N3CCOCC3)cc2)n1 | CNE2Z | – | – | < 5.00 |
| COc1ccc(F)cc1C(=O)NCc1ccc(-c2nn([C@@H](C)C(F)(F)F)c(N)c2C(N)=O)cc1 | TMD8 | ATP luminescence | 72 h | 8.19 |
| C=CC(=O)Nc1cccc(Nc2nc(Nc3ccc(OCCOC)cc3)ncc2F)c1 | CNE2Z | – | – | 5.20 |
| C=CC(=O)Nc1cc(Nc2nc(N3CCc4sccc4C3)c3cccnc3n2)c(OC)cc1N1CCN(C(C)=O)CC1 | NCI-H1975 | MTT | – | 6.16 |
| COc1ccc2oc(=O)cc(CSC(C)=O)c2c1 | HEK293 | MTT | 36 h | < 4.70 |
| Cc1cc(C)c2cc(CNCCCNc3nc4ccccc4[nH]3)[nH]c2c1 | HEK293 | – | – | < 5.00 |
| CC(C)C[C@H](NC(=O)[C@H](Cc1ccccc1)NC(=O)c1cnccn1)B(O)O | MKN-1 | ATP luminescence | – | 8.28 |
| CCSC(=O)c1ncn2c(=O)n(C)nnc12 | T98G | resazurin | 7 days | 3.49 |
| CCC(=O)Nc1cc(Nc2nc(N3CCc4sccc4C3)c3cccnc3n2)c(OC)cc1N1CCN(CCO)CC1 | NCI-H1975 | MTT | – | 6.33 |
| Cc1[nH]c(C)c(-c2ccc(-c3ccccc3C(F)(F)F)nc2)c(=O)c1Br | HEK293 | – | – | < 5.00 |
| CCC(=O)Nc1cc(Nc2nc(N3CCc4sccc4C3)c3cccnc3n2)c(OC)cc1N1CCC(N(C)C)CC1 | NCI-H1975 | MTT | – | 6.09 |
| CC(C)[C@H](N)C(=O)N1CCC[C@H]1B(O)O | SET-2 | ATP luminescence | 48 h | 8.22 |
| CC#CC(=O)N1CCC[C@H]1c1nc(-c2ccc(C(=O)Nc3ccccn3)cc2)c2c(N)nccn12 | TMD8 | CCK-8 | 72 h | 7.85 |
| C=CC(=O)Nc1cc(Nc2nc(N3CCOCC3)c3sccc3n2)c(OC)cc1N(C)CCN(C)C | NCI-H1975 | MTT | – | 4.43 |
| COc1ccc2oc(=O)cc(CCl)c2c1 | HEK293 | MTT | 36 h | < 4.70 |
| C=CC(=O)Nc1cc(Nc2nc(N3CCc4sccc4C3)c3cccnc3n2)c(OC)cc1N1CCSCC1 | NCI-H1975 | MTT | – | 6.51 |

| SMILES | cell line | test | conditions | pIC50 |
| --- | --- | --- | --- | --- |
| c1cc(CN2CCN(c3ccncc3)CC2)cc(-c2ccc(-c3nc4ccccc4[nH]3)cc2)c1 | HEK293 | – | – | < 5.00 |
| CC(=O)O[C@H](C)C(=O)CCCCCCC(=O)Nc1ccccc1 | HEK293 | XTT | – | 4.44 |
| Cc1[nH]cc(Br)c(=O)c1-c1ccc(Oc2ccc(OC(F)(F)F)cc2)cc1 | HEK293 | – | – | < 5.00 |
| Cn1nnc2c(C(N)=O)ncn2c1=O | T98G | resazurin | 7 days | 3.18 |
| CCCCCCCc1[nH]c2ccccc2c(=O)c1C | HEK293 | – | – | < 5.00 |
| C=CCC[C@@H]1NC(=O)[C@H]2CCCN2C(=O)[C@H](Cc2ccccc2)NC(=O)C(C)(C)NC1=O | HEK293 | XTT | – | < 4.00 |
| O=c1cc(CCl)c2c(O)cc(O)cc2o1 | HEK293 | MTT | 36 h | < 4.70 |
| O=C1NC(=NCc2cccs2)S/C1=C\c1ccc2ncccc2c1 | SK-MEL-28 | – | – | < 5.00 |
| C=C(Cl)C(=O)Nc1cc(Nc2nc(Nc3cnn(C)c3)c3sccc3n2)c(OC)cc1N(C)CCN(C)C | NCI-H1975 | MTT | – | 7.64 |
| C/C=C/COc1ccc(-c2c(C)[nH]c(C)c(Cl)c2=O)cc1 | HEK293 | – | – | < 5.00 |
| C=C(Cl)C(=O)Nc1cc(Nc2nc(N3CCCC3)c3sccc3n2)c(OC)cc1N(C)CCN(C)C | NCI-H1975 | MTT | – | 6.90 |
| Cn1nnc2c(Cl)ncn2c1=O | T98G | resazurin | 7 days | 4.22 |
| Cc1[nH]c(C)c(-c2ccc(CCc3ccc(F)cc3F)cc2)c(=O)c1Br | HEK293 | – | – | < 5.00 |
| O=c1cc(CCl)c2ccc(O)cc2o1 | HEK293 | MTT | 36 h | 4.80 |
| C=CC(=O)Nc1cc(Nc2nc(N3CCc4sccc4C3)c3cccnc3n2)c(OC)cc1N1CCN(CCO)CC1 | NCI-H1975 | MTT | – | 6.04 |
| Cc1[nH]c(C)c(-c2ccc(OCc3ccc(F)cc3)cc2)c(=O)c1Cl | HEK293 | – | – | < 5.00 |
| CCN(CC)C(=O)c1ncn2c(=O)n(C)nnc12 | T98G | resazurin | 7 days | 3.80 |
| CC[C@@H](C)[C@H](N)C(=O)N1Cc2ccccc2C1 | SET-2 | ATP luminescence | 48 h | 6.91 |
